One may read the inhibition as the change of the read-out against control, counted positive when it falls.

In all, about 65,000 compounds went through this assay and about 280 (0.43%) were called active. This is one part of a sample in which actives are shown more often than they occur. A number with no mark means an inactive call.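 Rule for the calls: active = inhibition above the mean of all tested compounds plus 3 SD (cut at about 52% in these data); inactive = the rest.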

From PubChem BioAssay AID561 (The Scripps Research Institute Molecular Screening Center, 2006) come the findings set out here.

Sequence of Nuclear receptor ROR-alpha (Homo sapiens) (P35398 whole entry, looked up, the tested form may be a part): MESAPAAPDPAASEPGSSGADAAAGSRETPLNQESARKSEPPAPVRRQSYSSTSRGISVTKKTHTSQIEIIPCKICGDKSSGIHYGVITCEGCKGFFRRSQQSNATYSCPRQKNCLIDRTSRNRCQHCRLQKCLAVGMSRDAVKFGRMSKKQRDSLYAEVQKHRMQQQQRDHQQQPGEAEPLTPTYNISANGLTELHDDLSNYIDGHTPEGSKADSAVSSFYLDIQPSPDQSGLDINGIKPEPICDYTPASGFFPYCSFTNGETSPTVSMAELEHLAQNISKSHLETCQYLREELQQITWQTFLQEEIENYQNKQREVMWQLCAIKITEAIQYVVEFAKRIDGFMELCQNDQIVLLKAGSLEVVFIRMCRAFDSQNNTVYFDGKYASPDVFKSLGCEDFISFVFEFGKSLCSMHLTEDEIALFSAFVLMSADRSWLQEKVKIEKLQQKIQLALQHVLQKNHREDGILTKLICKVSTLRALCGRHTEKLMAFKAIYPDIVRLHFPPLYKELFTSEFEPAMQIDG

In this test the target is Nuclear receptor ROR-alpha (Homo sapiens) (UniProt P35398). As to the kind of experiment: suppression of basal RORA-driven reporter transcription – cell-based, luminescence, primary screen (AID 561). The following applies: CHO-K1 Gal4-RORA LBD luciferase reporter, at 10 µM, hits give high values. The essentials:
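System: transiently transfected CHO-K1 cells, Gal4-DBD/human RORA-LBD fusion plus 5xGal4-luciferase reporter. Doses: one dose of 10 µM final. Timing: 20 h compound treatment, 37 °C. Measured by: luminescence. Evaluation: % inhibition of basal luciferase versus +RORA/-RORA DMSO controls. Benchmarks: mock-transfected cells as 100%, +RORA DMSO cells as 0%. Replicates: single test per compound.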
(In general: A reporter such as luciferase makes a cellular process visible.)
Regarding `O=C(Nc1c(C(=O)N2CCCCC2)cnn1-c1ccccc1)c1ccco1`, the inhibition is -6.7%. In the case of `COc1ccc(-c2nc(-c3ccccc3)no2)c(OC)c1`, the inhibition was 78.4% (active). For the molecule `COC(=O)c1ccc(C2NC(=O)NC(C)=C2C(=O)N(C)C)cc1` (centres undefined), the inhibition was 29.5%. `CS(=O)(=O)c1ccc2nc(NC(=O)C3C4C=CC(C4)C3C(=O)O)sc2c1` (centres undefined): the inhibition is 0.6%. In the case of `O=C(NCc1ccc2c(c1)OCO2)c1ccc2c(c1)C(=O)N(CC1CCCO1)C2=O` (centres undefined), the inhibition was 4.9%. In the case of `COc1ccc(N=Cc2c(O)[nH]c3ccccc23)cc1OC`, the inhibition is -55.7%. As for `CCOC(=O)c1nc(-c2ccc3c(c2)OCO3)[nH]c1C`, the figure is -66.7%; as for `CCCOc1ccccc1C(=O)NCCCC(=O)O`, 16.7%. Turning to `CC(C)(C)NC(=O)Cn1nnc(-c2ccccc2Cl)n1`, the inhibition was -65.9%.

For `c1ccc(Nc2nc(-c3ccncc3)cs2)nc1`, the inhibition is -50.9%. As for `CC(=O)Nc1ccc(-c2nn3c(C)nnc3s2)cc1C`, the figure is 10.7%; as for `OC1CN=C2Sc3ccccc3N2C1` (centres undefined), 10.5%; as for `C=C(C)CSc1nc(N)c2c3c(sc2n1)CCC3`, -56.2%.

As to `Cc1ccc(Oc2nc3ccccc3n3c(C)nnc23)cc1`, the inhibition is -9.5%. Regarding `CN(C)c1nc(N)nc(CSc2nnnn2-c2cccc3ccccc23)n1`, the inhibition was 53.2% (active).

`O=C(CC1NCCNC1=O)Nc1ccc(Oc2ccccc2)cc1` (centres undefined): the inhibition was -7.9%. As for `CCOC(=O)Nc1ccccc1N1C(=O)c2ccccc2C1=O`, the figure is -13%; as for `O=C1C(C=NCC2CCCO2)=C(O)c2ccccc21` (centres undefined), -48.7%.

For the molecule `Cc1noc(C)c1S(=O)(=O)Nc1ccc(C(=O)O)cc1`, the inhibition was -7.4%. Turning to `CN1CCCC(OC(=O)COc2ccc(Br)cc2)C1` (centres undefined), the inhibition is -27%.

In the case of `CC(=O)Nc1ccn(Cc2c(F)cccc2Cl)n1`, the inhibition was -27.2%. For `C(=C\c1ccccc1)/CSc1nnc(-c2cccnc2)n1Cc1ccco1` the value was -2.8%; for `Cc1ccc(NC(=O)NCC(c2cccnc2)N2CCOCC2)cc1` (centres undefined), 20.8%; for `CC(=O)NC(Cc1ccc(F)cc1)C(=O)O` (centres undefined), 4.4%. On to `CCn1c(=N)c(S(=O)(=O)c2ccc(F)cc2)cc2c(=O)n3ccccc3nc21`, for which the inhibition was 13.5%. As to `CC(C)C[C@H](NC(=O)Nc1cccc(C(F)(F)F)c1)C(=O)O`, the inhibition was 11.1%.

`COc1ccc(C(=O)Nc2nncs2)c(OC)c1`: the inhibition is -62.9%. For the molecule `OCCCNC(c1ccccc1)c1ccc(O)cc1` (centres undefined), the inhibition was 24.8%. `COC(=O)c1ccc(NC(=O)c2ccco2)cc1`: the inhibition was -77.4%.

On to `COc1ccc(-c2nn(-c3ccccc3)cc2C(=O)Nc2nc(CC(C)=O)ns2)cc1`, for which the inhibition was -0.5%.

For the molecule `Cc1cccc2nc(CNc3ccc(F)cc3)cn12`, the inhibition is -1%.

`O=C(Nc1cccc(-c2nnc(-c3ccccc3)o2)c1)C1CCCO1` (centres undefined): the inhibition was -61.1%. As for `COc1cc(-n2c(C)nc3cc(C(=O)NCc4ccco4)ccc32)cc(OC)c1OC`, the figure is -5.4%; as for `Cc1oc2nc(SCC(=O)NCc3cccnc3)nc(N)c2c1C`, 72.8% (active). As for `CCc1c(C)sc(NC(=O)c2ccc(Br)o2)c1C(=O)OC`, the figure is 3.7%.

As for `CCOc1ccccc1N(CC(=O)NC1CCCCC1)C(=O)CCCC(=O)Nc1ccccn1`, the inhibition is -9%. For the molecule `CC1CCC(NC(=O)c2ccc(N3CCCC3=O)cc2)CC1` (centres undefined), the inhibition is -61.7%. For `O=C(Nc1ccc2c(c1)OCO2)C1CC(c2c(F)cccc2Cl)=NO1` (centres undefined) the value was -2.1%; for `COc1ccc(NC(=O)c2cccc(NC(=O)c3ccco3)c2)c(OC)c1`, -19%. As for `O=C(CCC(=O)c1cccs1)NCc1ccccc1`, the figure is 2.2%. For `CCNC(=O)CCc1nc(-c2ccc(C(C)(C)C)cc2)no1` the value was 88.3% (active); for `CCOC(=O)/C=c1\s/c(=C\c2ccccc2OC)c(=O)n1CC(=O)N1CCOCC1`, 3.7%; for `CC[C@H]1CN2CCc3cc(OC)c(OC)cc3[C@@H]2C[C@@H]1C[C@H]1NCCc2cc(OC)c(OC)cc21`, 95.3% (active). Take `OCCCN1c2ccccc2Nc2nnc(-c3ccccc3)cc21`: the inhibition is -56.8%. Turning to `CCCc1[nH]nc2c1C(c1ccc(OC)c(Cn3nc(C)c(Br)c3C)c1)C(C#N)=C(N)O2` (centres undefined), the inhibition is 27.5%. On to `CNC(=O)CN1C(=O)c2ccccc2S1(=O)=O`, for which the inhibition is -15%. For `O=C(Nc1cccc(Cl)c1)OCc1ccccn1`, the inhibition is -69.9%. `Cc1ccccc1CSc1nnc(-c2cccnc2)n1N`: the inhibition is 7.1%. On to `O=C(NCc1ccccc1)C1C(=O)N(Cc2ccccc2)C(=O)C1C1(O)CCCC1` (centres undefined), for which the inhibition is 13%. Turning to `CC(=O)c1cnc(Nc2nc(C)c3cc(C)ccc3n2)nc1C`, the inhibition was 26.5%. As for `COc1ccc(N2CCN(C(=O)CSc3nc4cc(OC)c(OC)cc4cc3C#N)CC2)cc1`, the inhibition is 8.5%. Turning to `CCCN(c1ccc(C(C)C)cc1)S(=O)(=O)c1c(C)[nH]c(=O)[nH]c1=O`, the inhibition was -10.6%. For `COc1ccc(OC)c(CN2C(=O)CCC2(C)C(=O)NC2CCCCCC2)c1` (centres undefined) the value was 5.2%; for `Fc1c(F)c(C(F)(F)F)c(F)c(F)c1N1CCN(c2ccc3nnc(C(F)(F)F)n3n2)CC1`, 6.9%.

As for `CN(c1ccccc1)c1ccc(/C=c2\s/c(=C(/C#N)C(=O)C(C)(C)C)n(Cc3ccco3)c2=O)cc1`, the inhibition is 11.3%. For `Cc1nc2ccc(S(=O)(=O)NCC(=O)NCCN3CCCCC3C)cc2s1` (centres undefined) the value was 6.1%; for `O=C(Cc1ccccc1)n1nc(-c2ccccc2)nc1NCc1ccco1`, -8%; for `COc1ccc(OC)c(Nc2nc(-c3ccc(O)c(O)c3)cs2)c1`, 74.4% (active). For `Cc1ccc(CCNC(=O)C2CCN(S(=O)(=O)N3CCCC3)CC2)cc1` the value was 2.2%. As for `N#Cc1nc(Cc2ccccc2)oc1NCCc1ccccc1`, the figure is -54.1%; as for `CC(C)c1ccc(NC(=O)NC2CCCCC2)cc1`, -85.1%. As for `O=C(Cn1c(-c2cncs2)nc2ccccc21)NC1CCCC1`, the inhibition is 19.7%. For `Cc1ccccc1OCC(=O)Nc1ccc(N2CCN(C(=O)C(C)C)CC2)c(Cl)c1` the value was 52% (active); for `Cc1ccc(C(c2nnnn2C(C)(C)C)N2CCc3ccccc3C2)cc1` (centres undefined), -0.2%; for `O=c1[nH]c(-c2ccccc2)c(-c2ccccc2)[nH]1`, 23.5%. Regarding `COc1ccc(Cl)cc1S(=O)(=O)Nc1cccc(C(=O)O)c1`, the inhibition was 2.9%.

For `CCNS(=O)(=O)c1ccc(NC(=O)Nc2cccc(OC)c2)cc1`, the inhibition was 10%. Turning to `CC1CN(c2cc(=O)n(-c3cccc(Br)c3)c(=O)[nH]2)CC(C)O1` (centres undefined), the inhibition is 29.5%.

On to `COc1ccc(CN(C(=O)c2cccs2)c2nccs2)cc1OC`, for which the inhibition is -6.9%. As for `Cc1cccc(NC(=O)c2ccc3ccccc3n2)n1`, the figure is -83%. Consider `CCOc1cc(C(=S)N2CCOCC2)ccc1O`, for which the inhibition is 8.5%. For `CCOc1ccc(S(=O)(=O)N(CC(=O)O)c2ccccc2)cc1` the value was 0%; for `CCOc1cccc(-c2nn3c(-c4ccccn4)nnc3s2)c1`, -0.6%; for `CC1CCCN(Cc2nc3c(c(=O)n(C)c(=O)n3C)n2CC(=O)c2ccccc2)C1` (centres undefined), -31.2%. Turning to `COc1cc(OC)c(C(=O)Nc2ccc(N(C)C)cc2)cc1OC`, the inhibition is -58.1%. For `CSc1cccc(NC(=O)C2CCCN2S(=O)(=O)c2ccc3c(c2)CCC(=O)N3)c1` (centres undefined) the value was -14%; for `CCC1(C)Cc2c(sc3nc4n(c(=O)c23)CCCS4)CO1` (centres undefined), -15.7%. As for `COC(=O)CCSc1nccn1Cc1ccccc1`, the figure is 7.6%; as for `Cn1c(-c2ccco2)nc2cc3ccccc3cc21`, 68.8% (active); as for `O=C(Nc1ccon1)c1cccc(Cl)c1`, 2.2%. For `CCOc1ccc(Nc2oc(Cc3ccccc3)nc2C#N)cc1` the value was -25.7%. In the case of `CCCCc1nc2ccccc2c(NC(=O)CN2CCN(C)CC2)c1CCC`, the inhibition was -1.9%. For the molecule `Fc1ccccc1OCCSc1nc2ccccc2o1`, the inhibition was -26.2%. For `Cc1ccsc1C(=O)OCC(=O)c1cc(C)n(CC2CCCO2)c1C` (centres undefined) the value was 85.1% (active).

As to `CCOC(=O)Cc1c(C)nc2c(C#N)c(C)nn2c1C`, the inhibition is -2.8%. As for `Cn1c(=NC(=O)c2ccco2)sc2cccc(F)c21`, the inhibition was -61.5%. For `COC(=O)Nc1ncc(CN2C(=O)c3ccccc3C2=O)s1` the value was 19.5%.

Turning to `CC[C@]1(O)CC2CN(CCc3c([nH]c4ccccc34)[C@@](C(=O)OC)(c3cc4c(cc3OC)N(C=O)[C@H]3[C@@](O)(C(=O)OC)[C@H](OC(C)=O)[C@]5(CC)C=CCN6CC[C@]43[C@@H]65)C2)C1` (some centres undefined), the inhibition is 54% (active). For `COc1ccc(OC)c(CNC(=O)C2CCCN(c3nc4ccccc4o3)C2)c1` (centres undefined) the value was 33.3%; for `CC(C)CCNc1nc(N2CCCC2)c2c(c1C#N)CCN(C)C2`, -5.2%; for `O=C(CNC(=O)c1ccco1)OCC(=O)c1ccccc1`, 10.7%. For `CCOc1ccccc1NC(=O)CCN1CCN(S(=O)(=O)c2ccc(OC)cc2)CC1` the value was 0.6%; for `C=CCn1c(C(C)NC(=O)CC)nc2ccccc21` (centres undefined), -12.3%; for `COc1ccc(Nc2oc(-c3ccccc3Cl)nc2C#N)cc1`, -98.6%. With `Cc1ccc(S(=O)(=O)Nc2ccc3ncccc3c2)cc1`, the inhibition was 56.7% (active). For `CN(C)/C=C/c1c(C#N)c(=O)ncn1Cc1ccccc1` the value was 15.5%. For `Fc1ccc2[nH]c3c(N4CCN(Cc5ccc6c(c5)OCO6)CC4)ncnc3c2c1` the value was 86.3% (active); for `CC(=O)Oc1ccc(C(=O)Nc2nccs2)cc1`, -61%.

Turning to `O=C(Nc1ccc(Cl)cc1)c1ccsn1`, the inhibition was -59.5%.
